# Screening data as filed in PubChem BioAssay.
# In the library only some 12% were active in any assay of this set; here they are far more common.
# CHOP inhibitor: blocks CHOP induction under ER stress. inhibition, % at 10 µM. 220,000 tested, 3.8% active. CHO-K1 CHOP-promoter luciferase, tunicamycin-induced, 15-18 h. AID 2732;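 active means compounds that reduced the stress-induced luciferase reporter signal by more than about 70% of percent inhibition, limit read from the data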;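 further: 0% = tunicamycin plus vehicle and 100% = wells without tunicamycin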
# L major viab: reduces viability of Leishmania major promastigotes; resazurin fluorescence viability; inhibition, % at 10 µM; 200,000 tested, 9% active; AID 1063;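 further: promastigotes grown with compound for 44 hours at 28 °C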
# PKD1 inh: inhibitors of human PKD1 kinase. 200,000 tested, 0.056% active. inhibition, % (no concentration beside the values). PKD1 kinase fluorescence polarization assay. AID 797. Q15139
# Wee1 degr inh: human Wee1 degradation inhibition, primary screen | HeLa Luc-Wee1K328M stability, luciferase luminescence; 100% = proteasome inhibitor MG132 effect | P30291 | AID 1321 | 220,000 tested, 1.2% active | reporter increase, % at 5 µM;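 active means activation above the mean of all tested compounds plus 3 SD, set per screening run, cut at about 8.8% in these data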;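 further: cells exposed to compound for 20 h before luminescence read; 0% = DMSO alone and 100% = MG132 at 30 µM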
# Arbovirus anti: arbovirus infection inhibition; arbovirus infection cell-based antiviral screen; inhibition, % at 10 µM; 200,000 tested, 0.37% active; in the data active means inhibition above about 30%
# Rad51 HR inh: blocks human Rad51 in homologous recombination | Q06609 | hRad51 DNA strand exchange, fluorescence dequenching | inhibition, % at 10 µM | 200,000 tested, 0.085% active | AID 1385;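 active means inhibition above 40% at the single screening dose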;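 further: 0% = DMSO control wells and 100% = blanks with heterologous ssDNA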
# Target sequence (Q06609 whole entry, looked up): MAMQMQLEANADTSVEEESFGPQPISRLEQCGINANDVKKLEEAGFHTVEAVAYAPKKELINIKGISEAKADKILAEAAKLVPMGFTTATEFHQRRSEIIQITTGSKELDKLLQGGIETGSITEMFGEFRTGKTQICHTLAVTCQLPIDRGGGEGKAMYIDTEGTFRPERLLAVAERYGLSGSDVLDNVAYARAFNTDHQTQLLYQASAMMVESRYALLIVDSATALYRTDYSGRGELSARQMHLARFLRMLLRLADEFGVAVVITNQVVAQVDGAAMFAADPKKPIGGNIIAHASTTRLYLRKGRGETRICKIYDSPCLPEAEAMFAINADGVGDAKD
#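 Material: hRad51 filaments on single-stranded DNA; Reagent: Donor/quencher-labelled 47-bp dsDNA substrate; Compound: 10 µM final, single point; Schedule: 37 °C 15-min filament assembly, 30-min compound preincubation, 15-min exchange; Technique: FRET fluorescence, excitation 485 nm, emission 520 nm; Benchmarks: control wells and blank wells on each plate.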
# * = called active by the depositor; x = not tested or not shown. Unless noted, no stated cut-off is given here; in the data, active means inhibition above about 50%; inactive means the rest.
SMILES,CHOP inhibitor,L major viab,PKD1 inh,Wee1 degr inh,Arbovirus anti,Rad51 HR inh
CCOc1ccc(N(C(C)C(=O)Nc2ccc(OC)cc2)S(C)(=O)=O)cc1 (stereo not drawn),-2,-2,-5,-1,2,1
CC(C)Cc1nnc(NC(=O)c2cc(-c3ccccc3)nc3ccccc23)s1,19,-8,-5,2,-3,6
O=C(N/N=C/C=C/c1ccc2c(c1)OCO2)C(O)c1ccccc1 (stereo not drawn),-15,x,x,-1,x,x
COc1ccc(C2c3c4c(n(C)c3CCN2C)CCN(C)C4c2ccc(OC)cc2)cc1 (stereo not drawn),2,3,-8,-1,14,-2
Cc1cccc2cc(CN(Cc3cccnc3)C(=O)c3cccs3)c3nnnn3c12,-30,-3,-8,-2,-4,11
O=C(c1cccs1)N1CCc2ccccc2C1,-5,-5,-5,0,-1,0
CC(=O)Nc1cccc(CP(=O)(c2ccccc2)c2ccccc2)c1,3,x,x,5,x,-4
Nc1ccc(/C=C/C(=O)c2ccco2)cc1,-23,51*,-8,0,-4,-47
COc1ccc(/C=N/n2cncn2)cc1Cn1nc(C)c([N+](=O)[O-])c1C,8,x,x,-1,x,x
Cc1ccc(C)c(NC(=O)C2(C)CC3c4ccccc4C2c2ccccc23)c1 (stereo not drawn),30,-2,2,0,-2,-6
CCOC(=O)N1CCC(N2CCCC(C(=O)c3ccccc3OC)C2)CC1 (stereo not drawn),14,80*,-6,1,1,x
COc1ccc(-n2cc(-c3ccccc3)c3c(NCCCN4CCOCC4)ncnc32)cc1,5,5,2,8.9*,-29,0
Cc1ccc(NC(=S)Nc2ccc(OC(F)F)c(Cl)c2)cc1Cl,91*,7,7,2,-9,-1
CCn1nnnc1-c1ccc(OC)c(S(=O)(=O)Nc2ccc(C)c(C)c2)c1,5,99*,1,1,19,x
Cc1ccc(NC(=O)CN2C(=O)NC3(CCC(C)CC3)C2=O)c(Cl)c1 (stereo not drawn),26,-1,0,0,8,6
O=C(CN1CCCCC1)N=Nc1c(O)[nH]c2ccccc12,4,8,3,3,0,x
O=C(c1ccc2ccccc2c1)N1CCN(c2ccc(C(F)(F)F)cn2)CC1,89*,98*,-1,1,5,5
Cc1ccc2nc3c(c(Nc4ccccc4)c2c1)CCC3,30,x,x,-2,x,16
CC1CCCCN1S(=O)(=O)c1cccc(S(=O)(=O)N2CCOCC2)c1 (stereo not drawn),-6,x,x,5,x,-6
CN(C)c1ccc(C(CNC(=O)c2ccc(C#N)cc2)c2c[nH]c3ccccc23)cc1 (stereo not drawn),2,24,10,-3,-3,10
COc1ccc(NC(=O)CCN2CCN(S(=O)(=O)c3cc(Cl)ccc3OC)CC2)cc1,34,82*,-10,0,-4,-5
Cn1c(=O)c2nc(NCc3ccccc3)cnc2n(C)c1=O,-5,1,-10,2,6,x
CCOC(=O)c1c(NC(=O)C[n+]2ccc(N(C)C)cc2)sc(C)c1C,6,84*,-3,-2,6,2
Cc1onc(-c2ccccc2)c1C(=O)Nc1ccccc1N1CCOCC1,17,69*,-2,-2,-4,-7
N#Cc1c(SCc2ccccc2)sc(C(=O)c2ccccc2)c1N,39,-2,-2,9.2*,-15,5
SMILES,CHOP inhibitor,L major viab,PKD1 inh,Wee1 degr inh,Arbovirus anti,Rad51 HR inh
CN(C)CCCNc1cc(C(C)(C)C)nc2c(-c3ccc(Cl)cc3)cnn12,48,x,x,2,x,-2
CC(C)(C)NC(=O)CN1CCN(C(=O)CCl)CC1,5,4,1,0,8,x
Cc1nc(S/C(=C/c2ccc(-c3cccc(Cl)c3)o2)C(=O)O)n[nH]1,-2,-1,6,3,33*,x
COc1ccc(C(=O)N/N=C(\c2ccccc2)c2ccccn2)cc1,54,100*,-10,2,-26,4
O=C(COC(=O)c1ccc(Cl)c([N+](=O)[O-])c1)Nc1ccccc1OC(F)F,-9,58*,-4,-1,4,-1
COc1cccc(CN(CC2CCCO2)S(=O)(=O)c2ccc(-n3cnnn3)c(OC)c2)c1 (stereo not drawn),17,5,-2,3,4,6
O=C(Nc1cccc2ccccc12)c1ccc([N+](=O)[O-])s1,3,100*,5,2,-19,x
Oc1ccccc1CNc1ccc(OC(F)(F)F)cc1,25,-4,0,-1,17,x
CCOC(=O)c1cnn(-c2cc(C)nc3c(-c4ccccc4)c(C)nn23)c1N,81*,-5,-1,4,-4,6
O=C(CCn1cnc(-c2ccccc2)c1-c1ccccc1)N/N=C/c1ccc(O)cc1,4,0,3,3,-8,9
Cc1csc(NC(=O)CCc2c(C)nc3cc(-c4ccc(Cl)cc4)nn3c2C)n1,88*,6,-3,0,0,x
COc1ccc(C2CC(c3ccccc3)=NN2C(=O)COC(=O)C2CC2)cc1 (stereo not drawn),19,4,-11,-2,-2,2
Cc1ccc(C)c(N2CCN(CC3CC=CCC3)CC2)c1 (stereo not drawn),72*,87*,-1,-1,7,3
CN1CCN(C(=O)c2ccc3ccccc3c2)CC1,-31,87*,-1,-2,1,1
CCOc1cccc(NC(=O)C2CC(=O)N(C)C(=Nc3ccccc3)S2)c1 (stereo not drawn),32,20,10,-2,-6,-4
COc1cc2c(cc1NC(=O)CSc1nc3ccccc3[nH]1)oc1ccccc12,95*,35,0,-2,6,-2
COC(=O)CSc1nnc([C@H](Cc2ccccc2)NC(=O)OC(C)(C)C)o1,40,-2,1,-2,7,-13
O=C(CSCc1cccc(Cl)c1)N1CCN(Cc2ccc3c(c2)OCO3)CC1,56,91*,2,-2,0,3
Cc1ccc(/C=N/NC(=O)c2cc(-c3cccnc3)nc3ccccc23)cc1,-28,6,3,8,-11,-4
Cc1cc(N2CCN(C3CCCCC3)CC2)nc2cccc(O)c12,16,85*,-10,-3,2,6
CC(=O)n1cc([C@@H]2C=C(C(=O)N3CCN(Cc4ccccc4)CC3)O[C@H](OCc3ccc(CO)cc3)C2)c2ccccc21,35,97*,-1,-1,-12,-1
Cc1cc(N2CCN(c3ccccc3)CC2)nc(-c2ccccc2)n1,29,11,-9,-3,-19,1
